Results on 16 compounds are retold here after PubChem BioAssay.

Calls of active or inactive are those of the source.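 How the source made its calls, unless noted: active means viability at or below 10% of carrier control in both of two separate runs; inconclusive means viability at or below 10% in only one of the two runs; inactive means the rest.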

The nature of experiment [1]: reducers of endogenous Her2 protein level, primary screen, SKBR3 breast tumor cells, AlphaScreen, ATP viability (AID 461;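 active means Her2 level under about 52% in both replicate screens, with viability over 70% of control, limit read from the data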;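 on Her2 level: lower value means less Her2 protein in the cells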;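 on viability: percent of carrier control wells set as 100% viability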). The note with it: 18-24 h, measured here: SKBR3 viability, ATP luminescence, at 10 µM.
Experiment [2] concerns the target Receptor tyrosine-protein kinase erbB-2 (Homo sapiens) (UniProt P04626). Described as above. The note with it: 18-24 h, at 10 µM, stronger effect = lower value.
Experiment [3] is described as follows: SK-BR-3 cell growth inhibitors, pilot screen, 24 h, human (AID 572).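 Further: compound exposure lasted between 18 and 24 h rather than exactly 24 h; 100% = carrier-treated control wells.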 As to conditions: SK-BR-3 viability, CellTiter-Glo luminescence, at 10 µM, stronger effect = lower value.
Experiment [4] in a line: HUVEC growth inhibition – cell-based, human, primary screen (AID 575;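 active means viability at or below 30% in both replicate assays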;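 further: 100% = median of untreated cell wells with 0.1% DMSO on each plate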). The note with it: HUVEC proliferation, CellTiter-Glo luminescence, 72 h; at 10 µM; stronger effect = lower value. The method, boiled down: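 Test system – primary HUVEC, no more than 12 passages · Dosing – one dose, 10 µM final, 0.1% DMSO · Times – 72 h treatment at 37 °C · Measured by – ATP-based CellTiter-Glo luminescent read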
Background: In ATP-based viability assays light output follows the ATP content of the culture.

Experiment [5] in a line: growth inhibitors of H69AR lung tumor, primary screen, human, duplicate replicates (AID 580;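 active means viability at or under a set limit in both replicates, limit being median viability minus 3 SD, cut at about 48% in these data, passing the limit was not always enough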;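 further: 100% = mean luminescence of untreated wells and 0% = no signal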). The note with it: H69AR lung tumor cells viability, ATP luminescence, 72 h; at 10 µM; stronger effect = lower value.
Experiment [6] in a line: reversal of MRP1-mediated doxorubicin resistance, pilot screen, H69AR cells, doxorubicin co-treatment (AID 601;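 active means viability loss from added drug above about 55%, and viability with drug at most 40%, in both replicates, limit read from the data, passing the limit was not always enough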). The note with it: CellTiter-Glo, 72 h, at 10 µM; for differential viability (reversal): stronger effect = higher value.
Experiment [7] is described as follows: 384-well plate pilot, post-Golgi transport modulator project, inhibition of yeast transport mutant growth (AID 636; in the data active means inhibition above about 31%). As to conditions: absorbance 615 nm, about 18 h, stronger effect = higher value.
The nature of experiment [8]: growth suppression of yeast trafficking mutant, preliminary HTS, modulators of trafficking downstream of Golgi apparatus project, 1536-format plate, OD 615 nm (AID 637; in the data active means inhibition above about 30%). As to conditions: yeast transport mutant growth, absorbance 615 nm, 18 h; stronger effect = higher value.
Setting [9] is: H69AR cells + 2 uM doxorubicin, measured here: viability with 2 uM doxorubicin, stronger effect = lower value.
Where [10] appears, read: H69AR cells, compound alone cytotoxicity.

Receptor tyrosine-protein kinase erbB-2 (Homo sapiens), sequence (P04626 whole entry, looked up): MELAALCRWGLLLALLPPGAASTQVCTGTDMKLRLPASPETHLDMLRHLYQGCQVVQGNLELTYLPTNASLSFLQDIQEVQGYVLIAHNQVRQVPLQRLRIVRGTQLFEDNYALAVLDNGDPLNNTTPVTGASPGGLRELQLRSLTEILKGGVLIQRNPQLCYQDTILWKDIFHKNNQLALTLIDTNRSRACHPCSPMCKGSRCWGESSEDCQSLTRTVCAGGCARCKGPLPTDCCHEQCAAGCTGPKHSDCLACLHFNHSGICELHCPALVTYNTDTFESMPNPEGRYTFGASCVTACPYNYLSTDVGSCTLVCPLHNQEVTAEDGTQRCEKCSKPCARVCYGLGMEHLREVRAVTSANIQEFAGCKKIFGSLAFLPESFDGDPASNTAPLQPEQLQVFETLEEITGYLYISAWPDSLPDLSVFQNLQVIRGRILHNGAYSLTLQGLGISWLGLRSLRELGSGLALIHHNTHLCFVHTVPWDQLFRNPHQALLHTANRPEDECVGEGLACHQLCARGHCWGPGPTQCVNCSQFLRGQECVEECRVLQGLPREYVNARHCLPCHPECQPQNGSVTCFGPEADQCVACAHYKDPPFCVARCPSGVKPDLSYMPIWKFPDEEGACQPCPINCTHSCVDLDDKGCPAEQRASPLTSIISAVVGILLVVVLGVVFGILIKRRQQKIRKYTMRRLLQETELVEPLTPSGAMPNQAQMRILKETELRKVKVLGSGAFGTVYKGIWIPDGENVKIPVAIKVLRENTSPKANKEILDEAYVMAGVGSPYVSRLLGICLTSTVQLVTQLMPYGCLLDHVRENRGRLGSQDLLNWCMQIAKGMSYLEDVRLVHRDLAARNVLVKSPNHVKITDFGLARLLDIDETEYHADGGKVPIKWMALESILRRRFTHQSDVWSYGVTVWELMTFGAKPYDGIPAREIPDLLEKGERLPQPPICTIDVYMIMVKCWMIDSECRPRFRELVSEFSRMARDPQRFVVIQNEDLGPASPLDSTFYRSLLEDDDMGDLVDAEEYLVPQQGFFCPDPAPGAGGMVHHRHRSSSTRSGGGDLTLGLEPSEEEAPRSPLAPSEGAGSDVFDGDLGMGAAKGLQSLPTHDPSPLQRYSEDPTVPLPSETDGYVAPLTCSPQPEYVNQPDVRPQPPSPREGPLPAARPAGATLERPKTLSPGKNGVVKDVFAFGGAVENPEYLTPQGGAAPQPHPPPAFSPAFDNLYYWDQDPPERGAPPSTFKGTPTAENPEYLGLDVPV

What is called viability is a read-out of living cells in per cent, often relative to untreated cells. Usually inhibition stands for the change of the read-out against control, counted positive when it falls. For `CCOC(=O)c1sc(NC(=O)C2CC=CCC2C(=O)O)nc1C` (stereo not given), the viability in experiment [1] was 105%; in experiment [3], 105% (inactive); in experiment [4] it was 100% (inactive); in experiment [5], 98.1% (inactive); in experiment [6] (setting [9]), 97.1%; in experiment [6] (setting [10]), 98.1%. For the same compound, in experiment [2], the Her2 level was 92.5% (inactive). Further, the differential viability (reversal) in experiment [6] (H69AR cells + 2 uM doxorubicin) was 1.07% (inactive). For the same compound, the figures for the inhibition in experiment [7] and in experiment [8] were -1.04% (inactive) and -1.64% (inactive), respectively.

Regarding `CCOC(=O)N1CCN(C(=O)CCc2c(C)nc3c(c(C)nn3-c3ccc(C)c(C)c3)c2C)CC1`, the viability was 92% in experiment [1]; 92% (inactive) in experiment [3]; 82% (inactive) in experiment [4]; 86.2% (inactive) in experiment [5]; 80% in experiment [6] (setting [9]); 86.2% in experiment [6] (setting [10]). In experiment [2], the Her2 level was 88.5% (inactive). In experiment [6] (H69AR cells + 2 uM doxorubicin), the differential viability (reversal) was 6.21% (inactive). Besides, the inhibition was -1.71% (inactive) in experiment [7] and -7.64% (inactive) in experiment [8].

In the case of `Cn1c(SCC(=O)N2CCOCC2)nnc1-c1cnccn1`, the viability in experiment [1] was 109%; in experiment [3], 109% (inactive); in experiment [4], 101% (inactive); in experiment [5], 109% (inactive); in experiment [6] (setting [9]) it was 98.7%; in experiment [6] (setting [10]), 109%. The Her2 level in experiment [2] is 116% (inactive). In addition, in experiment [6] (H69AR cells + 2 uM doxorubicin), the differential viability (reversal) is 10.4% (inactive). Further, the inhibition is -4.34% (inactive) in experiment [7] and -9.17% (inactive) in experiment [8].

In the case of `CC(NC(=O)COc1ccc(Br)cc1)C(=O)O` (stereo not given), the viability is 108% in experiment [1]; 108% (inactive) in experiment [3]; 104% (inactive) in experiment [4]; 91.8% (inactive) in experiment [5]; 87.6% in experiment [6] (setting [9]); 91.8% in experiment [6] (setting [10]). In addition, in experiment [2], the Her2 level is 114% (inactive). Besides, the differential viability (reversal) in experiment [6] (H69AR cells + 2 uM doxorubicin) was 4.2% (inactive). Also, the values for the inhibition in experiment [7] and in experiment [8] were -3.64% (inactive) and -2.33% (inactive), respectively.

Regarding `CN(C)c1ccc(CNCCC2(O)CCOC(C)(C)C2)cc1` (stereo not given), the viability in experiment [1] was 89%; in experiment [3], 89% (inactive); in experiment [4] it was 95.3% (inactive); in experiment [5], 102% (inactive); in experiment [6] (setting [9]), 95%; in experiment [6] (setting [10]), 102%. In experiment [2], the Her2 level is 86% (inactive). Besides, in experiment [6] (H69AR cells + 2 uM doxorubicin), the differential viability (reversal) was 7.18% (inactive). For the same compound, the inhibition was -6.08% (inactive) in experiment [7] and 1.64% (inactive) in experiment [8].

As for `CCOC(=O)c1[nH]c(C)c(C(=O)N2CCN(c3ccc(F)cc3)CC2)c1C`, the viability in experiment [1] is 107%; in experiment [3] it was 107% (inactive); in experiment [4], 107% (inactive); in experiment [5], 92.3% (inactive); in experiment [6] (setting [9]) it was 90.2%; in experiment [6] (setting [10]) it was 92.3%. Further, the Her2 level in experiment [2] is 84% (inactive). Further, in experiment [6] (H69AR cells + 2 uM doxorubicin), the differential viability (reversal) was 2.1% (inactive). Moreover, the inhibition in experiment [7] is -2.37% (inactive); in experiment [8] it was -4.44% (inactive).

On to `Cc1cc(C)n(-c2nc3nonc3nc2-n2nc(C)cc2C)n1`, for which the viability in experiment [1] is 91.5%; in experiment [3] it was 91.5% (inactive); in experiment [4], 83.3% (inactive); in experiment [5], 105% (inactive); in experiment [6] (setting [9]) it was 90.3%; in experiment [6] (setting [10]), 105%. Further, in experiment [2], the Her2 level is 83% (inactive). Moreover, in experiment [6] (H69AR cells + 2 uM doxorubicin), the differential viability (reversal) was 14.7% (inactive). Moreover, the inhibition in experiment [7] was -2.5% (inactive); in experiment [8], -3.17% (inactive).

For `CCOc1ccc(OCC)c(NC(=O)CCCN2C(=O)c3cccnc3C2=O)c1`, the viability in experiment [1] was 110%; in experiment [3], 110% (inactive); in experiment [4] it was 110% (inactive); in experiment [5], 85.8% (inactive); in experiment [6] (setting [9]), 88.3%; in experiment [6] (setting [10]), 85.8%. For the same compound, the Her2 level in experiment [2] was 128% (inactive). Further, the differential viability (reversal) in experiment [6] (H69AR cells + 2 uM doxorubicin) is -2.52% (inactive). The inhibition in experiment [7] is 0.81% (inactive); in experiment [8], 7.14% (inactive).

Consider `O=C(O)c1cc2c(s1)CCCC2`, for which the viability was 88.5% in experiment [1]; 88.5% (inactive) in experiment [3]; 104% (inactive) in experiment [4]; 89.9% (inactive) in experiment [5]; 91.1% in experiment [6] (setting [9]); 89.9% in experiment [6] (setting [10]). Besides, in experiment [2], the Her2 level is 93% (inactive). In experiment [6] (H69AR cells + 2 uM doxorubicin), the differential viability (reversal) was -1.15% (inactive). Further, the inhibition in experiment [7] is -1.03% (inactive); in experiment [8] it was -7.83% (inactive).

For the compound `O=C(COc1ccccc1)N1CCN(C(=O)c2cccc(F)c2)CC1`, the viability was 112% in experiment [1]; 112% (inactive) in experiment [3]; 102% (inactive) in experiment [4]; 101% (inactive) in experiment [5]; 86.7% in experiment [6] (setting [9]); 101% in experiment [6] (setting [10]). Besides, in experiment [2], the Her2 level is 90% (inactive). Further, the differential viability (reversal) in experiment [6] (H69AR cells + 2 uM doxorubicin) is 13.9% (inactive). Also, the values for the inhibition in experiment [7] and in experiment [8] were -8.11% (inactive) and 6.72% (inactive), respectively.

Consider `O=C(CCNC(=O)Cn1ccc2ccccc2c1=O)NCCN1CCc2ccccc2C1`, for which the viability is 118% in experiment [1]; 118% (inactive) in experiment [3]; 87.3% (inactive) in experiment [4]; 91.8% (inactive) in experiment [5]; 91% in experiment [6] (setting [9]); 91.8% in experiment [6] (setting [10]). In experiment [2], the Her2 level was 98% (inactive). The differential viability (reversal) in experiment [6] (H69AR cells + 2 uM doxorubicin) is 0.755% (inactive). In addition, the inhibition in experiment [7] is -7.63% (inactive); in experiment [8], -8.18% (inactive).

Take `c1cncc(-c2nnc3sc(-c4ccco4)nn23)c1`: the viability is 118% in experiment [1]; 118% (inactive) in experiment [3]; 99.5% (inactive) in experiment [4]; 91.5% (inactive) in experiment [5]; 98.3% in experiment [6] (setting [9]); 91.5% in experiment [6] (setting [10]). The Her2 level in experiment [2] was 106% (inactive). The differential viability (reversal) in experiment [6] (H69AR cells + 2 uM doxorubicin) was -6.86% (inactive). Besides, the inhibition in experiment [7] is -5.39% (inactive); in experiment [8], 4.68% (inactive).

As for `O=C(NC1CCCCC1)c1cc2nc(-c3ccco3)cc(C(F)(F)F)n2n1`, the viability is 81.5% in experiment [1]; 81.5% (inactive) in experiment [3]; 106% (inactive) in experiment [4]; 80.2% (inactive) in experiment [5]; 83.2% in experiment [6] (setting [9]); 80.2% in experiment [6] (setting [10]). Further, the Her2 level in experiment [2] was 93% (inactive). Besides, in experiment [6] (H69AR cells + 2 uM doxorubicin), the differential viability (reversal) was -2.98% (inactive). In addition, the inhibition in experiment [7] is -2.08% (inactive); in experiment [8], 2.79% (inactive).

Regarding `COC(=O)CC1SCCNC1=O` (stereo not given), the viability in experiment [1] is 92%; in experiment [3], 92% (inactive); in experiment [4], 103% (inactive); in experiment [5], 95.6% (inactive); in experiment [6] (setting [9]), 90.6%; in experiment [6] (setting [10]) it was 95.6%. For the same compound, the Her2 level in experiment [2] is 94% (inactive). The differential viability (reversal) in experiment [6] (H69AR cells + 2 uM doxorubicin) was 5.06% (inactive). Also, the inhibition was 5.87% (inactive) in experiment [7] and 23.7% (inactive) in experiment [8].

In the case of `O=C(NCCC1=CCCCC1)C1CCN(S(=O)(=O)c2cccc3nsnc23)CC1`, the viability in experiment [1] was 104%; in experiment [3], 104% (inactive); in experiment [4] it was 58.5% (inactive); in experiment [5] it was 96.5% (inactive); in experiment [6] (setting [9]) it was 82.4%; in experiment [6] (setting [10]) it was 96.5%. For the same compound, the Her2 level in experiment [2] was 92.5% (inactive). The differential viability (reversal) in experiment [6] (H69AR cells + 2 uM doxorubicin) is 14.2% (inactive). The values for the inhibition in experiment [7] and in experiment [8] were -5.33% (inactive) and 0.98% (inactive), respectively.

Take `CC(=O)N(C)C1(c2nnnn2CCOC(=O)Nc2cccc3ccccc23)CCCC1`: the viability in experiment [1] was 119%; in experiment [3], 119% (inactive); in experiment [4], 83.9% (inactive); in experiment [5] it was 87.3% (inactive); in experiment [6] (setting [9]), 84.1%; in experiment [6] (setting [10]) it was 87.3%. Also, the Her2 level in experiment [2] is 85.5% (inactive). Also, the differential viability (reversal) in experiment [6] (H69AR cells + 2 uM doxorubicin) is 3.21% (inactive). The inhibition in experiment [7] is -4.13% (inactive); in experiment [8], 5.08% (inactive).
